# According to ChEMBL document CHEMBL1140232, “Surprising alteration of antibacterial activity of 5"-modified neomycin against resistant bacteria” (2008):
# What was measured:
# [1] = tested on: Staphylococcus aureus; assay: Antibacterial activity against aminoglycoside-susceptible Staphylococcus aureus ATCC 25923 after 12 to 18 hrs; assay type: functional
# How it was run: (§1)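 Broth microdilution. Bacterial suspension adjusted with broth to absorbance 0.08–0.1 at 625 nm, diluted further in broth, and mixed in wells with 2-fold serial dilutions of compound. Plates incubated at 35°C for 12–18 h. MIC is the lowest concentration inhibiting growth; each determination repeated at least three times.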
# [2] = tested on: Staphylococcus aureus; assay: Antibacterial activity against methicillin-resistant Staphylococcus aureus ATCC 33591 after 12 to 18 hrs; assay type: functional
# How it was run: (§2)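 Broth microdilution MIC. Culture diluted with broth to an absorbance of 0.08–0.1 at 625 nm. 100 μL of this was diluted into 10 mL broth and dispensed into 96-well plates. Each well received 50 μL inoculum plus 50 μL of a 2-fold compound dilution series. Plates were incubated at 35°C for 12–18 h. MIC is the lowest concentration that inhibits growth, from at least three repeats.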
# [3] = tested on: Escherichia coli; assay: Antibacterial activity against Escherichia coli TG1 pET28a plasmid encoded for APH(3')-3a after 12 to 18 hrs; assay type: functional; how it was run: as §1
# [4] = tested on: Escherichia coli; assay: Antibacterial activity against aminoglycoside-susceptible Escherichia coli ATCC 25922 after 12 to 18 hrs; assay type: functional; how it was run: as §1
# [5] = tested on: Enterococcus faecalis; assay: Antibacterial activity against vancomycin-susceptible and aminoglycosides-resistant Enterococcus faecalis ATCC 29212 after 12 to 18 hrs; assay type: functional; how it was run: as §2
# [6] = tested on: Enterococcus faecalis; assay: Antibacterial activity against vancomycin-resistant Enterococcus faecalis ATCC 51299 expressing vanB, ant(6)-1, aac(6')-aph(2') resistant gene after 12 to 18 hrs; assay type: functional; how it was run: as §2
# [7] = tested on: Escherichia coli; assay: Antibacterial activity against Escherichia coli TG1 pSF815 plasmid encoded for AAC(6')/APH(2') after 12 to 18 hrs; assay type: functional; how it was run: as §1
# [8] = tested on: Escherichia coli; assay: Antibacterial activity against Escherichia coli TG1 pTZ19U-3 plasmid encoded for APH(3')-1 after 12 to 18 hrs; assay type: functional; how it was run: as §1
# [9] = tested on: Klebsiella pneumoniae; assay: Antibacterial activity against multidrug-resistant Klebsiella pneumoniae ATCC 700603 isolate after 12 to 18 hrs; assay type: functional; how it was run: as §2
# [10] = tested on: Klebsiella pneumoniae; assay: Antibacterial activity against ampicillin-resistant and aminoglycosides-susceptible Klebsiella pneumoniae ATCC 13883 after 12 to 18 hrs; assay type: functional; how it was run: as §2
# [11] = tested on: Escherichia coli; assay: Antibacterial activity against aminoglycoside-susceptible Escherichia coli TG1 after 12 to 18 hrs; assay type: functional; how it was run: as §1
# [12] = tested on: Enterococcus; assay: Activity of Enterococcus APH(3')-3a
# [13] = tested on: Enterococcus; assay: Ratio of kcat to Km of Enterococcus APH(3')-3a
# [14] = tested on: Pseudomonas aeruginosa; assay: Antibacterial activity against aminoglycosides-resistant Pseudomonas aeruginosa ATCC 27853 expressing APH(3')-2b after 12 to 18 hrs; assay type: functional; how it was run: as §2
MIC [1] [µg/mL],MIC [3] [µg/mL],MIC [4] [µg/mL],MIC [7] [µg/mL],MIC [8] [µg/mL],MIC [11] [µg/mL],Km [12] [µM],Vmax [12] [µmol/min/mg],kcat [12] [s⁻¹],kcat/Km [13] [×10⁴ /M/s],SMILES,MIC [2] [µg/mL],MIC [5] [µg/mL],MIC [6] [µg/mL],MIC [9] [µg/mL],MIC [10] [µg/mL],MIC [14] [µg/mL]
4,64,16,32,≥ 2000,16,171,0.41,0.21,0.12,NC[C@@H]1O[C@H](O[C@H]2[C@@H](O)[C@H](O[C@@H]3[C@@H](O)[C@H](N)C[C@H](N)[C@H]3O[C@H]3O[C@H](CN)[C@@H](O)[C@H](O)[C@H]3N)O[C@@H]2Cn2cc(CNC(=O)C3CCNCC3)nn2)[C@H](N)[C@@H](O)[C@@H]1O,–,–,–,–,–,–
4,64,16,16,≥ 2000,8,48,0.95,0.48,1,CCCCCCC(=O)NC[C@H]1O[C@@H](O[C@@H]2[C@@H](O)[C@H](N)C[C@H](N)[C@H]2O[C@H]2O[C@H](CN)[C@@H](O)[C@H](O)[C@H]2N)[C@H](O)[C@@H]1O[C@H]1O[C@@H](CN)[C@@H](O)[C@H](O)[C@H]1N,–,–,–,–,–,–
0.5,64,16,16,≥ 2000,16,80,0.63,0.32,0.4,NC[C@@H]1O[C@H](O[C@H]2[C@@H](O)[C@H](O[C@@H]3[C@@H](O)[C@H](N)C[C@H](N)[C@H]3O[C@H]3O[C@H](CN)[C@@H](O)[C@H](O)[C@H]3N)O[C@@H]2CNC(=O)[C@@H]2CCCN2)[C@H](N)[C@@H](O)[C@@H]1O,–,–,–,–,–,–
4,32,32,16,500,8,127,0.75,0.38,0.3,CCCCCCc1cn(C[C@H]2O[C@@H](O[C@@H]3[C@@H](O)[C@H](N)C[C@H](N)[C@H]3O[C@H]3O[C@H](CN)[C@@H](O)[C@H](O)[C@H]3N)[C@H](O)[C@@H]2O[C@H]2O[C@@H](CN)[C@@H](O)[C@H](O)[C@H]2N)nn1,–,–,–,–,–,–

# The remaining lines, values behind:
SMILES,MIC [1] [µg/mL],MIC [3] [µg/mL],MIC [4] [µg/mL],MIC [7] [µg/mL],MIC [8] [µg/mL],MIC [11] [µg/mL],Km [12] [µM],Vmax [12] [µmol/min/mg],kcat [12] [s⁻¹],kcat/Km [13] [×10⁴ /M/s],MIC [2] [µg/mL],MIC [5] [µg/mL],MIC [6] [µg/mL],MIC [9] [µg/mL],MIC [10] [µg/mL],MIC [14] [µg/mL]
NCC(=O)NC[C@H]1O[C@@H](O[C@@H]2[C@@H](O)[C@H](N)C[C@H](N)[C@H]2O[C@H]2O[C@H](CN)[C@@H](O)[C@H](O)[C@H]2N)[C@H](O)[C@@H]1O[C@H]1O[C@@H](CN)[C@@H](O)[C@H](O)[C@H]1N,1,32,16,8,500,8,75,0.88,0.44,0.6,16,32,≥ 250,8,4,8
NC[C@@H]1O[C@H](O[C@H]2[C@@H](O)[C@H](O[C@@H]3[C@@H](O)[C@H](N)C[C@H](N)[C@H]3O[C@H]3O[C@H](CN)[C@@H](O)[C@H](O)[C@H]3N)O[C@@H]2CO)[C@H](N)[C@@H](O)[C@@H]1O [FRAMYCETIN],1,64,4,4,≥ 2000,4,6,3.22,1.61,26.8,125,64,≥ 250,16,4,64
NCC[C@H](O)C(=O)N[C@@H]1C[C@H](N)[C@@H](O[C@H]2O[C@H](CN)[C@@H](O)[C@H](O)[C@H]2O)[C@H](O)[C@H]1O[C@H]1O[C@H](CO)[C@@H](O)[C@H](N)[C@H]1O [AMIKACIN],–,1,–,–,–,–,57.4,2.75,1.38,2.4,8,32,≥ 250,0.5,1,0.5
CN[C@H](CC(C)C)C(=O)N[C@H]1C(=O)N[C@@H](CC(N)=O)C(=O)N[C@H]2C(=O)N[C@H]3C(=O)N[C@H](C(=O)N[C@H](C(=O)O)c4cc(O)cc(O)c4-c4cc3ccc4O)[C@H](O)c3ccc(c(Cl)c3)Oc3cc2cc(c3O[C@@H]2O[C@H](CO)[C@@H](O)[C@H](O)[C@H]2O[C@H]2C[C@](C)(N)[C@H](O)[C@H](C)O2)Oc2ccc(cc2Cl)[C@H]1O [VANCOMYCIN],–,–,–,–,–,–,–,–,–,–,–,–,125,–,–,–
